Screening results from PubChem.
Hits are enriched below; roughly 2.1% of the tested compounds scored in any of these assays.
FXIa inh – human FXIa protease inhibitors, primary screen, biochemical, 1536-well | AID 798, 2007 | Coagulation factor XI (Homo sapiens), P03951 | purified FXIa, Boc-Glu-Ala-Arg-AMC fluorogenic substrate | hit rate 0.14% among 220,000 | inhibition, % at 5 µM;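 active means inhibition of at least 40%; inactive means inhibition below 40%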;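 further: fluorescence of freed AMC excited at 355 nm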
EP2 mod – EP2 receptor modulators, cAMP readout, primary screen, cell-based, HTRF cAMP, PGE2 stimulation. Prostaglandin E2 receptor EP2 subtype (Homo sapiens), P43116. EP2-expressing cells, cAMP HTRF FRET, PGE2 co-stimulation. induction, % at 25 µM. hit rate 0.83% among 260,000;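 active means compounds whose cAMP rise, as percent of the full-agonist control response, exceeds 60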;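 further: rat C6 glioma line stably carrying human EP2 under a CMV promoter; the protocol text gives 20 µM as final concentration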
Target sequence (P43116 whole entry, looked up): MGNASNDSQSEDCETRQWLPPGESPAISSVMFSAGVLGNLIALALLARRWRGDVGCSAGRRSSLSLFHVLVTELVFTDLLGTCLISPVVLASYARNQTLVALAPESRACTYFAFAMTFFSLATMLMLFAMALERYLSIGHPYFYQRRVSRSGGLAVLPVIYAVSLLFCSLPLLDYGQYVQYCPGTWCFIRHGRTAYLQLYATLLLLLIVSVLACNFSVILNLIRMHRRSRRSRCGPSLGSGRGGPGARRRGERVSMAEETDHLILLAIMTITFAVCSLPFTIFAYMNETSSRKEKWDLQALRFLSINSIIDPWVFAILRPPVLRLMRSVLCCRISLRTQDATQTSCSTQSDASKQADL
FXIIa inh – human FXIIa protease inhibitors, primary screen, biochemical, 1536-well. AID 800, 2007. inhibition, % at 5 µM. Coagulation factor XII (Homo sapiens), P00748. hit rate 0.3% among 220,000. purified FXIIa, Boc-QGR-AMC fluorogenic substrate, 2 h; in the data active means inhibition above about 40%
PGE2 EP2 inh – human EP2 receptor antagonists, primary screen, TR-FRET cAMP, C6 glioma cells | Prostaglandin E2 receptor EP2 subtype (Homo sapiens), P43116 | C6 glioma cells expressing human EP2; cells stimulated with saturating PGE2 | inhibition, % at 25 µM | hit rate 0.52% among 260,000;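 active means percent inhibition above 40 after rounding to a whole number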;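 further: rat C6 glioma host cells with rolipram phosphodiesterase inhibitor present; the protocol text gives 20 µM as final concentration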
Thrombin inh – human alpha-thrombin inhibitors, primary screen, counter-screen for coagulation protease inhibitor project, biochemical, 1536-well, fluorogenic AMC substrate. Boc-VPR-AMC fluorogenic substrate cleavage. Prothrombin (Homo sapiens), P00734. AID 1046, 2008. hit rate 0.26% among 220,000. inhibition, % at 5 µM;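 active means inhibition at or above 40%; inactive means inhibition below 40%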
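System: Human alpha-thrombin protein | Medium: pH 7.5 Tris (50 mM) with NaCl 150 mM, Tween 20 0.05% | Times: Enzyme reaction carried out at room temperature | Detection: AMC fluorescence, 355/460 nm | Evaluation: Percent inhibition scaled between no-compound controls and no-enzyme blanks | Benchmarks: Enzyme without compound as high, wells lacking enzyme as low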
hK5 inh – human KLK5 protease inhibitors, primary screen, biochemical, 1536-well; hit rate 0.59% among 210,000; inhibition, % at 5 µM; recombinant hK5, fluorogenic AMC substrate cleavage;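 active means inhibition of 40% or more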
Target sequence (Q9Y337 67-293 limits assumed): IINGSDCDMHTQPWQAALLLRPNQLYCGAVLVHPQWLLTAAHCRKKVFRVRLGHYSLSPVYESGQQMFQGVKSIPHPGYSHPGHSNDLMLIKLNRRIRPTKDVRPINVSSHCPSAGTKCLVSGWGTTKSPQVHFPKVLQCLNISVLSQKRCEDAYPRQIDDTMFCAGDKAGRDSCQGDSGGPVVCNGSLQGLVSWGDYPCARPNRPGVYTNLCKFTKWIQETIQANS
Each line names hits and unclear results; the compound was inactive in the other large screens; ! = not active in a repeat.

CC(C)n1c(SCC(=O)Nc2nccs2)nc2c1c(=O)n(C)c(=O)n2C	none (no result: FXIa inh, FXIIa inh, Thrombin inh, hK5 inh)
O=C(COC(=O)Cn1cnc2ccccc2c1=O)Nc1cc(Cl)ccc1[N+](=O)[O-]	Thrombin inh 65.0
Cc1cc2ncn(S(=O)(=O)N3CCOCC3)c2cc1C	Thrombin inh 80, hK5 inh 47
CCCCC(=O)NCc1ccc2c(c1)cc(C)n2C	none
CCc1nnc(NC(=O)c2ccc(NC(=O)C(C)C)cc2)s1	FXIa inh 43
CC(=O)Oc1c(/C=C(\C#N)C(N)=O)[nH]c2ccccc12	PGE2 EP2 inh 94.9
CC(C)=CCc1c(O)c(CC=C(C)C)c2c(c1O)-c1cc(O)c(O)cc1CC2	PGE2 EP2 inh 54.2 (no result: FXIa inh, EP2 mod, FXIIa inh, Thrombin inh, hK5 inh)
O=C(COc1ccc(F)cc1)N1c2ccccc2CCc2ccccc21	none
COc1ccc2c(c1)C(c1ccc(N3CCOCC3)cc1)=NNC(c1cccnc1)=N2	hK5 inh 93.8
O=c1[nH]c(N2CCCC2)nc2c1CCN(CC1=Cc3ccccc3OC1)C2	none (no result: FXIa inh, FXIIa inh, PGE2 EP2 inh, Thrombin inh, hK5 inh)
O=C(O)C1C(c2ccccc2)C(C(=O)OCc2ccco2)C1c1ccccc1 (stereo not given)	none
O=C(Nc1ccc(N2CCOCC2)cc1)C1CCN(S(=O)(=O)c2ccccc2F)CC1	Thrombin inh 70
Cc1ccc(-n2c(C)cc(/C=N/NC(=O)CN(c3ccc(C)cc3C)S(C)(=O)=O)c2C)cc1	hK5 inh 42
CCN(CC)C(=O)c1sc(NC(=O)c2cccc(OC)c2)c(C(=O)OC)c1C	none (no result: FXIa inh, FXIIa inh, Thrombin inh, hK5 inh)
CCOC(=O)c1c(N)sc(=S)c2c1CCC2	PGE2 EP2 inh 60.8
COCCNC(=O)c1ccc(NS(=O)(=O)c2cc(C)ccc2C)cc1	hK5 inh 42
CCc1ccc(S(=O)(=O)ON2C(=O)c3ccccc3C2=O)cc1	Thrombin inh 60
Nc1ncnc2nc[nH]c12.Nc1ncnc2nc[nH]c12.[Cl][Pt]([Cl])([Cl])[Cl]	PGE2 EP2 inh 47 (no result: FXIa inh, FXIIa inh, Thrombin inh, hK5 inh)
COc1ccc(CN(Cc2ccncc2)C2CC(C)(C)NC(C)(C)C2)cc1OC	none (no result: FXIa inh, FXIIa inh, Thrombin inh, hK5 inh)
CCOc1ccc(Nc2nc(NCC3CCCO3)c3ccccc3n2)cc1 (stereo not given)	PGE2 EP2 inh 52
FC(F)(F)c1cc(-c2ccccc2)nc(-n2cc(Cl)cn2)n1	none
O=C(CN1CCCC1)Nc1ccccc1Sc1ccccc1	EP2 mod 61
CCOC(=O)Cn1cc(CN2CCn3c(CO)nnc3C2)c2ccccc21	none (no result: FXIa inh, FXIIa inh, Thrombin inh, hK5 inh)
CCc1ccccc1NC(=O)CCN1C(=O)/C(=C/c2cc(OC)c(OC)c(OC)c2)SC1=S	none (no result: FXIa inh, FXIIa inh, Thrombin inh, hK5 inh)
Cn1c(SCC(=O)c2ccccc2)nnc1-c1cccc(N)c1	FXIIa inh 106.2, hK5 inh 60.5
Cc1cccc(Oc2nc(-c3ccncc3)nc3ccccc23)c1	EP2 mod 71.2
Cc1cc(OC(=O)c2ccc(Cl)cc2Cl)nc(C)n1	FXIIa inh 45
CC(=O)Nc1cccc(C(=O)/C=C/c2ccc(C)cc2)c1	hK5 inh 61
O=C(NCCN=C1NS(=O)(=O)c2ccccc21)c1ccco1	hK5 inh 74 (no result: PGE2 EP2 inh)
C=CCOC(=O)C1=C(C)N=c2s/c(=C\c3ccc(C)o3)c(=O)n2C1c1ccc(OC)c(OC)c1 (stereo not given)	none (no result: FXIa inh, FXIIa inh, Thrombin inh, hK5 inh)
COc1ccc(C(c2nnnn2C2CCCCC2)N2CCc3ccccc3C2)c(OC)c1 (stereo not given)	none (no result: FXIa inh, FXIIa inh, Thrombin inh, hK5 inh)
COc1cccc(-n2c(CCn3nc(C)c([N+](=O)[O-])c3C)n[nH]c2=S)c1	none
O=C(O)C[C@H]1OCC=C2C[N+]3([O-])CC[C@@]45c6ccccc6N[C@@H]4[C@@H]1[C@@H]2C[C@H]53 (stereo not given in full)	PGE2 EP2 inh 54 (no result: FXIa inh, FXIIa inh, Thrombin inh, hK5 inh)
CCOC(=O)C1CCCN(C(=O)Cn2sc3nc(C)cc(C)c3c2=O)C1 (stereo not given)	PGE2 EP2 inh 115
COc1ccc(CN(Cc2ccccc2)CC2CCCO2)cc1CO (stereo not given)	none (no result: FXIa inh, FXIIa inh, Thrombin inh, hK5 inh)
O=C(c1ccco1)N1c2ccccc2Sc2ccccc21	PGE2 EP2 inh 44.1
CCOC(=O)c1cc2sccc2n1Cc1ccccc1	EP2 mod 63
Cc1cc(C(=O)OCC(=O)N2CC(=O)Nc3ccccc32)c(C)n1-c1ccc(F)cc1	none
CCOC(=O)c1c(NC(=O)C2CC2)sc(C)c1CC	none
CN(C)S(=O)(=O)c1ccc(Nc2ccc(O)c3c2C(=O)c2c([N+](=O)[O-])ccc(O)c2C3=O)cc1	PGE2 EP2 inh 59 (no result: FXIa inh, FXIIa inh, Thrombin inh, hK5 inh)
Nc1cc(-c2ccco2)nn(CC(=O)N2CCOCC2)c1=O	none (no result: FXIa inh, FXIIa inh, Thrombin inh, hK5 inh)
CC(C)C(OC(=O)c1cccs1)C(=O)NCc1ccc2c(c1)OCO2 (stereo not given)	FXIIa inh 57
Cc1cc2cc(CN(CCO)C(c3nnnn3C3CCCC3)C(C)C)c(=O)[nH]c2cc1C (stereo not given)	none (no result: FXIa inh, FXIIa inh, Thrombin inh, hK5 inh)
CC(C)(C)NC(=O)NC(=O)COC(=O)Cn1cnc2ccccc2c1=O	none
CC[C@@H](Cn1ncc2ccccc2c1=O)NC(=O)Cc1ccccc1F	none (no result: FXIa inh, FXIIa inh, Thrombin inh, hK5 inh)
Nc1ncnc2c1ncn2C1O[C@H](COP(=O)(O)O)[C@@H](O)[C@H]1O (stereo not given in full)	none (no result: FXIa inh, FXIIa inh, Thrombin inh, hK5 inh)
CC(C)c1nc2sc3c(c2c2nnc(SCC(=O)NC4CCCC4)n12)CCCC3	none (no result: FXIa inh, FXIIa inh, Thrombin inh, hK5 inh)
CC(C)N1C(=O)C2C(C(=O)NCc3ccccc3)C3C=CC2(O3)C1C(=O)NC1CCCC1 (stereo not given)	none (no result: FXIa inh, FXIIa inh, Thrombin inh, hK5 inh)
O=C(NCc1ccccc1)c1ccc(Cl)nc1	FXIa inh 45
CCC1(C)Cc2c(C#N)c(N)sc(=S)c2CO1 (stereo not given)	none
Cc1ccc(NC(=O)CSc2nc(-c3ccco3)c(C#N)c(=O)[nH]2)cc1	none (no result: FXIa inh, FXIIa inh, Thrombin inh, hK5 inh)
COc1ccc(N2CC(C(=O)Nc3nnc(SCC(=O)c4ccccc4)s3)CC2=O)cc1 (stereo not given)	hK5 inh 63
COc1ccc(C(C)=O)cc1CSc1nc2cc(C(=O)O)ccc2c(=O)n1Cc1ccccc1	EP2 mod 64
Cc1ccc(-c2nnc(SCC(=O)N3CCCc4ccccc43)n2C)cc1	none (no result: FXIa inh, FXIIa inh, Thrombin inh, hK5 inh)
CCN(CC)C(=S)SSC(=S)N(CC)CC	PGE2 EP2 inh 60!
COC(=O)c1c(NC(=O)c2ccc(F)cc2)sc(C(=O)Nc2cccc(OC)c2)c1C	none (no result: FXIa inh, FXIIa inh, Thrombin inh, hK5 inh)
N#Cc1sc2nc(-c3cccs3)cc(-c3ccccc3)c2c1N	none (no result: PGE2 EP2 inh)
COC(=O)CSc1ccc(C#N)c(SCC(=O)OC)c1	none
CC(C)Oc1ccc(N2CC(C(=O)NC3=NCCS3)CC2=O)cc1 (stereo not given)	Thrombin inh 41
c1ccc(CCNc2nc(-c3ccncc3)nc3ccccc23)cc1	PGE2 EP2 inh 45.8
COc1ccc(/C=C/C(=O)Nc2ccccc2C)cc1S(=O)(=O)N1CCOCC1	none
Cc1cc(C)c2c(NCc3cccc(C(F)(F)F)c3)n[nH]c2n1	none (no result: FXIa inh, FXIIa inh, Thrombin inh, hK5 inh)
